Values after ≈ are worked out from the molar mass of the structure shown. Active and inactive are the calls of the source. The rule behind the calls is not given here.
Columns and labels:
[1] = target: ATP binding cassette transporter Abc1p (Issatchenkia orientalis) (UniProt Q09GQ4); assay: Inhibition of Candida krusei Abc1p expressed in Saccharomyces cerevisiae isolate AD assessed as reduction of itraconazole MIC at 1 ug after 48 hrs by agarose diffusion assay; conditions: Pichia kudriavzevii
[2] = target: ATP binding cassette transporter Abc1p (Issatchenkia orientalis) (UniProt Q09GQ4); assay: Inhibition of Candida krusei IF011 Abc1p assessed as reduction of itraconazole MIC at 1 ug after 48 hrs by agarose diffusion assay; conditions: Pichia kudriavzevii
[3] = target: ATP binding cassette transporter Abc1p (Issatchenkia orientalis) (UniProt Q09GQ4); assay: Inhibition of Candida krusei B2399 Abc1p assessed as reduction of itraconazole MIC at 1 ug after 48 hrs by agarose diffusion assay; conditions: Pichia kudriavzevii
[4] = target: ATP binding cassette transporter Abc1p (Issatchenkia orientalis) (UniProt Q09GQ4); assay: Inhibition of Candida krusei ABC1 expressed in Saccharomyces cerevisiae isolate ADdelta at 87 nM; conditions: Pichia kudriavzevii
How it was run: (§1)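 Agarose disk-diffusion test of S. cerevisiae AD overexpressing C. krusei Abc1p, with the parent AD strain as comparison. Cells were pregrown from YPD overnight into CSM to mid-log at 30°C. They were seeded at OD600 0.008 in CSM with 0.6% agarose, overlaid on CSM agar (pH 7.0). Paper disks carrying set nmol amounts of xenobiotic were applied, and plates were incubated at 30°C for 48 h before reading growth inhibition zones.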

[5] = target: ATP binding cassette transporter Abc1p (Issatchenkia orientalis) (UniProt Q09GQ4); assay: Inhibition of Candida krusei ABC1 expressed in Saccharomyces cerevisiae isolate ADdelta at 19 nM; conditions: Pichia kudriavzevii; how it was run: as §1
[6] = test system: Saccharomyces cerevisiae; assay: Fold resistant, ratio of MIC for Saccharomyces cerevisiae isolate ADdelta overexpressing Saccharomyces cerevisiae ERG11 to MIC for Saccharomyces cerevisiae isolate ADdelta overexpressing Abc1p; type: functional
How it was run: (§2)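 Fold resistance is the ratio of azole MICs between S. cerevisiae overexpressing strains. The MICs were measured by liquid broth microdilution in CSM medium at pH 7.0. The ERG11 or ABC1 constructs are integrated at the PDR5 locus.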

[7] = test system: Pichia kudriavzevii; assay: Antimicrobial activity against Candida krusei NZCDC 90.147 after 48 hrs by liquid microdilution assay; type: functional; conditions: NZCDC 90.147, 48 h
How it was run: (§3)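 Liquid broth microdilution susceptibility assay in CSM medium at pH 7.0, which was also the medium used for the expression studies. Fungal strains were maintained in YPD. The S. cerevisiae test strains carry C. krusei ABC1 or fungal ERG11 alleles integrated at the chromosomal PDR5 locus.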

[8] = test system: Pichia kudriavzevii; assay: Antimicrobial activity against Candida krusei B2399 after 48 hrs by liquid microdilution assay; type: functional; conditions: B2399, 48 h; how it was run: as §3
[9] = test system: Saccharomyces cerevisiae; assay: Antimicrobial activity against Saccharomyces cerevisiae isolate ADdelta overexpressing Saccharomyces cerevisiae ERG11 after 48 hrs by liquid microdilution assay; type: functional; how it was run: as §3
[10] = test system: Pichia kudriavzevii; assay: Increase in ERG11 mRNA expression in Candida krusei B2399 at 2 times MIC concentration after 1 hr by hot-phenol extraction based Northern blotting; type: functional, organism-based
How it was run: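 Logarithmically grown C. krusei B2399 was exposed to azole for 60 min (2x MIC for VRC, MCZ and ITC; 1x MIC for FLC) alongside an untreated control. Total RNA was extracted with hot phenol, and 10 µg was run on 1.2% denaturing agarose. It was Northern blotted and probed with a radiolabeled ERG11 fragment. ACT1 mRNA served as internal control, with EtBr-stained rRNA showing loading.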

[11] = test system: Saccharomyces cerevisiae; assay: Antimicrobial activity against Saccharomyces cerevisiae isolate ADdelta overexpressing Candida albicans ERG11A after 48 hrs by liquid microdilution assay; type: functional; how it was run: as §3
[12] = test system: Pichia kudriavzevii; assay: Antimicrobial activity against Candida krusei NZCDC 89.021 after 48 hrs by liquid microdilution assay; type: functional; conditions: NZCDC 89.021, 48 h; how it was run: as §3
[13] = test system: Pichia kudriavzevii; assay: Antimicrobial activity against Candida krusei IFO0011 after 48 hrs by liquid microdilution assay; type: functional; conditions: IFO0011, 48 h; how it was run: as §3
[14] = test system: Saccharomyces cerevisiae; assay: Fold resistant, ratio of MIC for Saccharomyces cerevisiae isolate ADdelta overexpressing Candida albicans ERG11A to MIC for Saccharomyces cerevisiae isolate ADdelta overexpressing Abc1p; type: functional; how it was run: as §2
[15] = test system: Saccharomyces cerevisiae; assay: Antimicrobial activity against Saccharomyces cerevisiae isolate ADdelta overexpressing Abc1p after 48 hrs by liquid microdilution assay; type: functional; how it was run: as §3
[16] = test system: Pichia kudriavzevii; assay: Antimicrobial activity against Candida krusei IFO0011 after 48 hrs by CLSI method; type: functional; conditions: IFO0011, 48 h
How it was run: (§4)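 Azole MICs were determined by the CLSI M27-A2 broth microdilution reference method. They were interpreted against the CLSI breakpoints. Strains were maintained in YPD medium (1% yeast extract, 2% peptone, 2% glucose).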

[17] = test system: Saccharomyces cerevisiae; assay: Antimicrobial activity against Saccharomyces cerevisiae isolate AD overexpressing Candida krusei ERG11C after 48 hrs by liquid microdilution assay; type: functional; how it was run: as §3
[18] = test system: Pichia kudriavzevii; assay: Antimicrobial activity against Candida krusei NZCDC 90.147 after 48 hrs by CLSI method; type: functional; how it was run: as §4
[19] = test system: Pichia kudriavzevii; assay: Antimicrobial activity against Candida krusei B2399 after 48 hrs by CLSI method; type: functional; conditions: B2399, 48 h; how it was run: as §4
[20] = test system: Pichia kudriavzevii; assay: Antimicrobial activity against Candida krusei NZCDC 89.221 after 48 hrs by liquid microdilution assay; type: functional; conditions: NZCDC 89.221, 48 h; how it was run: as §3
[21] = test system: Pichia kudriavzevii; assay: Antimicrobial activity against Candida krusei NZCDC 89.102 after 48 hrs by CLSI method; type: functional; how it was run: as §4
[22] = test system: Pichia kudriavzevii; assay: Antimicrobial activity against Candida krusei NZCDC 89.021 after 48 hrs by CLSI method; type: functional; conditions: NZCDC 89.021, 48 h; how it was run: as §4
[23] = test system: Pichia kudriavzevii; assay: Antimicrobial activity against Candida krusei NZCDC 89.221 after 48 hrs by CLSI method; type: functional; how it was run: as §4
[24] = test system: Saccharomyces cerevisiae; assay: Fold resistant, ratio of MIC for Saccharomyces cerevisiae isolate ADdelta overexpressing Candida krusei ERG11C to MIC for Saccharomyces cerevisiae isolate ADdelta overexpressing Abc1p; type: functional; how it was run: as §2
[25] = test system: Saccharomyces cerevisiae; assay: Antimicrobial activity against Saccharomyces cerevisiae isolate ADdelta overexpressing Candida krusei ERG11g after 48 hrs by liquid microdilution assay; type: functional; how it was run: as §3
[26] = test system: Pichia kudriavzevii; assay: Antimicrobial activity against Candida krusei NZCDC 89.102 after 48 hrs by liquid microdilution assay; type: functional; conditions: NZCDC 89.102, 48 h; how it was run: as §3
[27] = test system: Saccharomyces cerevisiae; assay: Fold resistant, ratio of MIC for Saccharomyces cerevisiae isolate ADdelta overexpressing Candida krusei ERG11g to MIC for Saccharomyces cerevisiae isolate ADdelta overexpressing Abc1p; type: functional; how it was run: as §2

CO[C@@H]1C(C)=C[C@H]2C(=O)O[C@H]3C[C@@H](C/C=C(\C)C[C@@H](C)/C=C/C=C(\CO)[C@]2(O)[C@@H]1O)O[C@@]1(CC[C@H](C)[C@@H](C)O1)C3
Activity [1]: Active
Activity [2]: Active
Activity [3]: Active

C[C@@H]1[C@H](O)[C@@H](C)/C=C/C=C/C=C/C=C/C=C/C=C/C=C/[C@H](O[C@@H]2O[C@H](C)[C@@H](O)[C@H](N)[C@@H]2O)C[C@@H]2O[C@](O)(C[C@@H](O)C[C@@H](O)[C@H](O)CC[C@@H](O)C[C@@H](O)CC(=O)O[C@H]1C)C[C@H](O)[C@H]2C(=O)O
Activity [4]: inactive

Nc1nc(=O)[nH]cc1F
Activity [5]: inactive

C[C@@H](c1ncncc1F)[C@](O)(Cn1cncn1)c1ccc(F)cc1F [VORICONAZOLE]
ratio [6]: 8
MIC [7]: 2 µg/mL (≈ 5.73 µM)
MIC [8]: 1 µg/mL (≈ 2.86 µM)
MIC [9]: 0.063 µg/mL (≈ 0.18 µM)
Activity [10]: Active
MIC [11]: 0.031 µg/mL (≈ 0.0887 µM)
MIC [12]: 2 µg/mL (≈ 5.73 µM)
MIC [13]: 1 µg/mL (≈ 2.86 µM)
ratio [14]: 4
MIC [15]: 0.0078 µg/mL (≈ 0.0223 µM)
MIC [16]: 1 µg/mL (≈ 2.86 µM)
MIC [17]: 0.063 µg/mL (≈ 0.18 µM)
MIC [18]: 1 µg/mL (≈ 2.86 µM)
MIC [19]: 0.5 µg/mL (≈ 1.43 µM)
MIC [20]: 1 µg/mL (≈ 2.86 µM)
MIC [21]: 0.5 µg/mL (≈ 1.43 µM)
MIC [22]: 0.5 µg/mL (≈ 1.43 µM)
MIC [23]: 0.5 µg/mL (≈ 1.43 µM)
ratio [24]: 8
MIC [25]: 0.5 µg/mL (≈ 1.43 µM)
MIC [26]: 2 µg/mL (≈ 5.73 µM)
ratio [27]: 64
